Laboratory results reported in ChEMBL document CHEMBL1147895, “Novel synthetic approach to N-aryl-4-(3-pyridyl)thiazol-2-amine and analogues using HMCM-41 as catalyst, and their biological evaluation as human platelet aggregation inhibitors” (Eur J Med Chem, 2007).

Test system: Platelet
Experiment: Inhibition of ADP-induced human platelet aggregation
Format: functional, cell-based
Method in brief: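 Human PRP from fasted, medication-free healthy male volunteers: citrated blood (0.38% final) spun at 800 rpm for 10 min; PPP from a 2500 rpm, 10 min spin. Compounds in DMSO (0.01% final) preincubated 2 min at 37 °C before ADP activation. Born turbidimetry; maximum curve height read, % inhibition versus vehicle; IC50 from linear regression of % inhibition against concentration.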

| SMILES | IC50 [µM] |
| --- | --- |
| CC(C)(C(=O)O)N1CCC(Nc2nc(-c3ccc(C(=N)N)cc3)cs2)CC1 | > 10 |
| N=C(N)c1ccc(-c2csc(N(CCC(=O)O)C3CCN(CC(=O)O)CC3)n2)cc1 | 0.046 |
| N=C(N)c1ccc(-c2csc(N(Cc3ccccc3)C3CCN(CC(=O)O)CC3)n2)cc1 | 0.23 |
| N=C(N)c1ccc(-c2csc(NC3CCN(CCC(=O)O)CC3)n2)cc1 | 1.8 |
| N=C(N)c1ccc(-c2csc(NC3CCN(CC(=O)O)CC3)n2)cc1 | 0.042 |
| N=C(N)c1ccc(-c2csc(NC3CCN(C(C(=O)O)c4ccccc4Cl)CC3)n2)cc1 (stereo not drawn) | 6 |
| N=C(N)c1ccc(-c2csc(NC3CCN(C(C(=O)O)c4ccccc4)CC3)n2)cc1 (stereo not drawn) | 0.065 |
| CN(c1nc(-c2ccc(C(=N)N)cc2)cs1)C1CCN(CC(=O)O)CC1 | 0.16 |
| N=C(N)c1ccc(-c2csc(N(CCCC(=O)O)C3CCN(CC(=O)O)CC3)n2)cc1 | 0.096 |
| N=C(N)c1ccc(-c2csc(N(CC(=O)O)C3CCN(CC(=O)O)CC3)n2)cc1 | 0.17 |
| N=C(N)c1ccc(-c2csc(NC3CCN(C(CC(=O)O)C(=O)O)CC3)n2)cc1 (stereo not drawn) | 0.085 |
| CC(C(=O)O)N1CCC(Nc2nc(-c3ccc(C(=N)N)cc3)cs2)CC1 (stereo not drawn) | 0.25 |
| CCc1ccccc1Nc1nc(-c2cccnc2)cs1 | 1.35 |
| CCc1cccc(CC)c1Nc1nc(-c2cccnc2)cs1 | 2.19 |
| Fc1ccccc1Nc1nc(-c2cccnc2)cs1 | 0.484 |
| c1cncc(-c2csc(Nc3cccc4ccccc34)n2)c1 | 2.89 |
| Nc1nc(-c2cccnc2)c[s+]1[O-] (stereo not drawn) | 1.41 |
| Cc1ccc(Nc2nc(-c3cccnc3)cs2)cc1 | 2 |
